# Test results taken from ChEMBL document CHEMBL4619817, “Stereochemical Differences in Fluorocyclopropyl Amides Enable Tuning of Btk Inhibition and Off-Target Activity” (ACS Med Chem Lett, 2020).
# Assays:
# [1] = Metabolic stability in rat liver microsomes assessed as intrinsic clearance at 1 uM measured upto 60 mins by LC-MS/MS analysis; type: ADME, Microsome; settings: read-out: CLH
# [2] = Apparent permeability from apical to basolateral side in MDCK cells at 10 uM incubated for 3 hrs by LC-MS/MS analysis; type: ADME, cell-based, Canis lupus familiaris; settings: dog
# [3] = Lipophilicity, logD of compound at 7.4 by the LC/MS based microscale shake flask method; type: physicochemical; settings: octanol/water, pH 7.4
# Outline: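 LogD measured by high-throughput microscale shake flask with LC tandem MS quantitation.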
# [4] = Metabolic stability in human liver microsomes assessed as intrinsic clearance at 1 uM measured upto 60 mins by LC-MS/MS analysis; type: ADME, Microsome; settings: read-out: CLH
# [5] = Oral bioavailability in Sprague-Dawley rat at 1 mg/kg measured upto 8 hrs by LC-MS/MS analysis; type: ADME, organism-based; settings: in vivo
# [6] = Metabolic stability in dog liver microsomes assessed as intrinsic clearance at 1 uM measured upto 60 mins by LC-MS/MS analysis; type: ADME, Canis lupus familiaris, Microsome; settings: read-out: CLH
# [7] = Unbound clearance in Sprague-Dawley rat at 1 mg/kg, po measured upto 8 hrs by LC-MS/MS analysis; type: ADME, organism-based; settings: in vivo
# [8] = Metabolic stability in dog Hepatocyte assessed as intrinsic clearance at 1 uM measured upto 60 mins by LC-MS/MS analysis; type: ADME, cell-based, Canis lupus familiaris; settings: hepatocytes, read-out: CLH
# [9] = Metabolic stability in rat Hepatocyte assessed as intrinsic clearance at 1 uM measured upto 60 mins by LC-MS/MS analysis; type: ADME, cell-based; settings: hepatocytes, read-out: CLH
# [10] = Metabolic stability in human Hepatocyte assessed as compound hydrolysis at 5 uM incubated for 3 hrs by LC-MS/MS analysis; type: ADME, cell-based; settings: hepatocytes, read-out: Drug degradation
# Outline: (§1)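 Compound incubated at 5 μM in cryopreserved hepatocytes (∼1.0 × 10^6 cells/mL) for 3 h; percent amide hydrolysis determined.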
# [11] = Metabolic stability in rat Hepatocyte assessed as compound hydrolysis at 5 uM incubated for 3 hrs by LC-MS/MS analysis; type: ADME, cell-based; settings: hepatocytes, read-out: Drug degradation; outline: as §1
# [12] = Clearance in Sprague-Dawley rat at 0.2 mg/kg, iv measured upto 8 hrs by LC-MS/MS analysis; type: ADME, organism-based; settings: in vivo
# [13] = Metabolic stability in dog Hepatocyte assessed as compound hydrolysis at 5 uM incubated for 3 hrs by LC-MS/MS analysis; type: ADME, cell-based, Canis lupus familiaris; settings: hepatocytes, read-out: Drug degradation; outline: as §1
# [14] = Metabolic stability in human Hepatocyte assessed as intrinsic clearance at 1 uM measured upto 60 mins by LC-MS/MS analysis; type: ADME, cell-based; settings: hepatocytes, read-out: CLH
# [15] = Oral bioavailability in Beagle dog at 2 mg/kg measured upto 24 hrs by LC-MS/MS analysis; type: ADME, organism-based, Canis lupus familiaris; settings: in vivo
# [16] = Clearance in Beagle dog at 1 mg/kg, iv measured upto 24 hrs by LC-MS/MS analysis; type: ADME, organism-based, Canis lupus familiaris; settings: in vivo
# [17] = Oral bioavailability in Beagle dog at 5 mg/kg measured upto 24 hrs by LC-MS/MS analysis; type: ADME, organism-based, Canis lupus familiaris; settings: in vivo
compound,measurement,setting,value
Cn1cc(-c2ccnc(-n3ncc4cc(C(C)(C)C)cc(F)c4c3=O)c2CO)cc(NC(=O)[C@H]2C[C@@H]2F)c1=O,CLint scaled at 1 µM,[1],14 mL/min/kg
same,"Papp A→B at 3 h, 10 µM",[2],10.8 ×10⁻⁶ cm/s
same,logD,[3],3
same,CLint scaled at 1 µM,[4],8.5 mL/min/kg
Cn1cc(-c2ccnc(-n3ncc4cc(C(C)(C)C)cc(F)c4c3=O)c2CO)cc(NC(=O)[C@@H]2C[C@@H]2F)c1=O,CLint scaled at 1 µM,[1],11 mL/min/kg
same,bioavailability,[5],40%
same,CLint scaled at 1 µM,[6],20 mL/min/kg
same,CL free,[7],326 mL/min/kg
same,CLint scaled at 1 µM,[8],< 21 mL/min/kg
same,CLint scaled at 1 µM,[9],11 mL/min/kg
same,"metabolised at 3 h, 5 µM",[10],≤ 1%
same,"metabolised at 3 h, 5 µM",[11],≤ 1%
same,clearance,[12],15 mL/min/kg
same,"Papp A→B at 3 h, 10 µM",[2],12.1 to 12.5 ×10⁻⁶ cm/s
same,"metabolised at 3 h, 5 µM",[13],≤ 1%
same,CLint scaled at 1 µM,[14],6.2 mL/min/kg
same,logD,[3],1.6
same,bioavailability,[15],123%
same,clearance,[16],2 mL/min/kg
same,CLint scaled at 1 µM,[4],8 mL/min/kg
Cn1cc(-c2ccnc(N3CCn4c(cc5c4CC(C)(C)C5)C3=O)c2CO)cc(NC(=O)C2(F)CC2)c1=O,logD,[3],2.5
Cn1cc(-c2cc(F)cc(-n3ncc4cc(C(C)(C)C)cc(F)c4c3=O)c2CO)cc(NC(=O)[C@H]2C[C@H]2F)c1=O,logD,[3],2
Cn1cc(-c2ccnc(-n3ncc4cc(C(C)(C)C)cc(F)c4c3=O)c2CO)cc(NC(=O)[C@@H]2C[C@H]2F)c1=O,CLint scaled at 1 µM,[1],15 mL/min/kg
same,"Papp A→B at 3 h, 10 µM",[2],14 ×10⁻⁶ cm/s
same,logD,[3],2.5
same,CLint scaled at 1 µM,[4],4.6 mL/min/kg
Cn1cc(-c2ccnc(N3CCn4c(cc5c4CC(C)(C)C5)C3=O)c2CO)cc(NC(=O)C2CCC2)c1=O,logD,[3],3.3
Cn1cc(-c2ccnc(N3CCc4c(cc5n4CCCC5)C3=O)c2CO)cc(NC(=O)C2CC2)c1=O,CLint scaled at 1 µM,[1],20 mL/min/kg
same,logD,[3],1.2
same,CLint scaled at 1 µM,[4],9.8 mL/min/kg
COCC(=O)Nc1cc(-c2ccnc(N3CCn4c(cc5c4CC(C)(C)C5)C3=O)c2CO)cn(C)c1=O,logD,[3],1.5
CC(C)C(=O)Nc1cc(-c2ccnc(N3CCn4c(cc5c4CC(C)(C)C5)C3=O)c2CO)cn(C)c1=O,logD,[3],3.2
Cn1cc(-c2ccnc(N3CCn4c(cc5c4CC(C)(C)C5)C3=O)c2CO)cc(NC(=O)C2COC2)c1=O,logD,[3],2.2
Cn1cc(-c2ccnc(-n3ncc4cc(C(C)(C)C)cc(F)c4c3=O)c2CO)cc(NC(=O)C2CC2)c1=O,CLint scaled at 1 µM,[1],13 mL/min/kg
same,"Papp A→B at 3 h, 10 µM",[2],13.5 ×10⁻⁶ cm/s
same,logD,[3],2.5
same,CLint scaled at 1 µM,[4],3.2 mL/min/kg
Cn1cc(-c2ccnc(N3CCn4c(cc5c4CC(C)(C)C5)C3=O)c2CO)cc(NC(=O)C2(O)CC2)c1=O,logD,[3],1.8
Cn1cc(-c2cc(F)cc(-n3ncc4cc(C(C)(C)C)cc(F)c4c3=O)c2CO)cc(NC(=O)[C@@H]2C[C@@H]2F)c1=O,logD,[3],2.8
Cn1cc(-c2ccnc(N3CCn4c(cc5c4CC(C)(C)C5)C3=O)c2CO)cc(NC(=O)c2cccnc2)c1=O,logD,[3],2
Cn1cc(-c2ccnc(N3CCn4c(cc5c4CC(C)(C)C5)C3=O)c2CO)cc(NC(=O)[C@@H]2C[C@@H]2F)c1=O,logD,[3],2.5
Cn1cc(-c2ccnc(N3CCn4c(cc5c4CC(C)(C)C5)C3=O)c2CO)cc(NC(=O)[C@H]2C[C@H]2F)c1=O,logD,[3],2.3
Cn1cc(-c2ccnc(N3CCn4c(cc5c4CC(C)(C)C5)C3=O)c2CO)cc(NC(=O)C2CC2)c1=O,CLint scaled at 1 µM,[1],7.2 mL/min/kg
same,logD,[3],3
same,CLint scaled at 1 µM,[4],5.3 mL/min/kg
Cn1cc(-c2ccnc(N3CCn4c(cc5c4CC(C)(C)C5)C3=O)c2CO)cc(NC(=O)[C@@H]2CCCO2)c1=O,logD,[3],2.1
CC(=O)Nc1cc(-c2ccnc(N3CCn4c(cc5c4CC(C)(C)C5)C3=O)c2CO)cn(C)c1=O,logD,[3],2.1
Cn1nc(-c2ccnc(-n3ncc4cc(C(C)(C)C)cc(F)c4c3=O)c2CO)cc(NC(=O)[C@@H]2C[C@@H]2F)c1=O,CLint scaled at 1 µM,[1],16 mL/min/kg
same,logD,[3],1.7
same,CLint scaled at 1 µM,[4],7.4 mL/min/kg
Cn1cc(-c2ccnc(N3CCn4c(cc5c4CC(C)(C)C5)C3=O)c2CO)cc(NC(=O)CC2CC2)c1=O,logD,[3],3.4
Cn1cc(-c2ccnc(-n3ncc4cc(C(C)(C)C)cc(F)c4c3=O)c2CO)nc(NC(=O)[C@@H]2C[C@@H]2F)c1=O,CLint scaled at 1 µM,[1],13 mL/min/kg
same,logD,[3],1.3
same,CLint scaled at 1 µM,[4],< 3.9 mL/min/kg
Cn1cc(-c2ccnc(N3CCn4c(cc5c4CC(C)(C)C5)C3=O)c2CO)cc(NC(=O)CN2CCOCC2)c1=O,logD,[3],2.3
Cn1cc(-c2ccnc(-n3ncc4cc(C(C)(C)C)cc(F)c4c3=O)c2CO)cc(NC(=O)[C@H]2C[C@H]2F)c1=O,CLint scaled at 1 µM,[1],11 mL/min/kg
same,"Papp A→B at 3 h, 10 µM",[2],6.4 ×10⁻⁶ cm/s
same,logD,[3],2
same,CLint scaled at 1 µM,[4],5.5 mL/min/kg
CCC(=O)Nc1cc(-c2ccnc(N3CCn4c(cc5c4CC(C)(C)C5)C3=O)c2CO)cn(C)c1=O,logD,[3],2.5
Cn1cc(-c2ccnc(-n3ncc4c5c(sc4c3=O)CCCC5)c2CO)cc(NC(=O)C2CC2)c1=O,CLint scaled at 1 µM,[1],8.4 mL/min/kg
same,logD,[3],2.1
same,CLint scaled at 1 µM,[4],7.4 mL/min/kg
CCCC(=O)Nc1cc(-c2ccnc(N3CCn4c(cc5c4CC(C)(C)C5)C3=O)c2CO)cn(C)c1=O,logD,[3],2.6
C[C@H]1CN(C2COC2)CCN1c1ccc(Nc2cc(-c3ccnc(N4CCn5c(cc6c5CC(C)(C)C6)C4=O)c3CO)cn(C)c2=O)nc1 [FENEBRUTINIB],CLint scaled at 1 µM,[1],14 mL/min/kg
same,bioavailability,[5],96%
same,CLint scaled at 1 µM,[6],29 mL/min/kg
same,CL free,[7],314 mL/min/kg
same,CLint scaled at 1 µM,[8],< 21 mL/min/kg
same,CLint scaled at 1 µM,[9],10 mL/min/kg
same,clearance,[12],22 mL/min/kg
same,"Papp A→B at 3 h, 10 µM",[2],15.1 ×10⁻⁶ cm/s
same,bioavailability,[17],130%
same,CLint scaled at 1 µM,[14],9.3 mL/min/kg
same,logD,[3],1.6
same,clearance,[16],12 mL/min/kg
same,CLint scaled at 1 µM,[4],9.5 mL/min/kg
